Experimental data reported in ChEMBL document CHEMBL2010675, “Discovery of GS-9451: an acid inhibitor of the hepatitis C virus NS3/4A protease” (Bioorg Med Chem Lett, 2012).
Converted amounts (≈) assume the structure as drawn.

Experiments:
[1] = Thermodynamic solubility of the compound at pH 7.3; format: physicochemical; conditions: buffer, read-out: Therm_solubility
Hepatitis C virus [2] = assay: Inhibition of Hepatitis C virus genotype 1b NS3/4A protease; set-up: species or system Hepatitis C virus subtype 1b
Hepatitis C virus [3] = assay: Antiviral activity against Hepatitis C virus genotype 1b infected in human Huh cells by luciferase reporter gene based replicon assay; format: functional, organism-based, Hepacivirus hominis
Procedure, shortened: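 EC50 from a cell-based assay in Huh-luc cells carrying a subgenomic HCV genotype 1b replicon, with luciferase reporter read-out.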

[4] = Thermodynamic solubility of the compound at pH 2.2; format: physicochemical; conditions: buffer; for solubility thermodynamic: read-out: Therm_solubility
[5] = Permeability from basolateral to apical side in human Caco2 cells; format: ADME, cell-based; conditions: Caco-2, read-out: permeability
[6] = Permeability from apical to basolateral side in human Caco2 cells; format: ADME, cell-based; conditions: Caco-2, read-out: permeability

Structure (SMILES)	solubility thermodynamic [1]	IC50 (Hepatitis C virus [2])	EC50 (Hepatitis C virus [3])	Therm_solubility [4]	Papp B→A [5]	Papp A→B [6]	solubility thermodynamic [4]
CC[C@@H]1C[C@]1(NC(=O)[C@@H]1C[C@@H](Oc2cc(-c3csc(NC(C)C)n3)nc3c(Cl)c(OC)ccc23)CN1C(=O)[C@@H](NC(=O)O[C@@H]1C[C@@H]2C[C@@H]2C1)C(C)(C)C)C(=O)O	72 µM (≈ 58.4 µg/mL)	1.4 nM	9 nM	Insoluble(BLD)	25 ×10⁻⁶ cm/s	7.3 ×10⁻⁶ cm/s	
CC[C@@H]1C[C@]1(NC(=O)[C@@H]1C[C@@H](Oc2cc(-c3csc(NC(C)C)n3)nc3c(Cl)c(OC)ccc23)CN1C(=O)[C@@H](NC(=O)O[C@H]1C[C@@H]2[C@H](C1)C2(F)F)C(C)(C)C)C(=O)O	57 µM (≈ 48.3 µg/mL)	2.6 nM	5 nM		18 ×10⁻⁶ cm/s	4.5 ×10⁻⁶ cm/s	20 µM (≈ 16.9 µg/mL)
CC[C@@H]1C[C@]1(NC(=O)[C@@H]1C[C@@H](Oc2cc(-c3csc(NC(C)C)n3)nc3c(Cl)c(OC)ccc23)CN1C(=O)[C@@H](NC(=O)O[C@@H]1C[C@@H]2[C@H](C1)C2(F)F)C(C)(C)C)C(=O)O	9 µM (≈ 7.63 µg/mL)	5 nM	115 nM		49 ×10⁻⁶ cm/s	6.8 ×10⁻⁶ cm/s	< 6 µM
